pIC50: −log10 of the molar value.
Molecular target: T1, Tryptophan 5-hydroxylase 1 (Rattus norvegicus, UniProt P09810)
T1 sequence (P09810 whole entry): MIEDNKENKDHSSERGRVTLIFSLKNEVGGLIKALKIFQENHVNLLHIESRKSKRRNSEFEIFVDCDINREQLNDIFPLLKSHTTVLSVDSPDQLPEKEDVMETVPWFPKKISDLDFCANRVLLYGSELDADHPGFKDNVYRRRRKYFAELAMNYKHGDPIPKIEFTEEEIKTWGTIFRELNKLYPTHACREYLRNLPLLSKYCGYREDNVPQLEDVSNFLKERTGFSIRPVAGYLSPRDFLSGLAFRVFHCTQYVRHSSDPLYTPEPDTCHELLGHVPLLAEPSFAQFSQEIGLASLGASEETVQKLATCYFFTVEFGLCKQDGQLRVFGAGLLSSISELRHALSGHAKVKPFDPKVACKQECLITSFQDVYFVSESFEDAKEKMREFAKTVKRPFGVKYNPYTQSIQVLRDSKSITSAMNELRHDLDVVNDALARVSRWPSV
Details: not given

For `Nc1nc(OC(c2ccc(-c3cccc(F)c3)cc2)C(F)(F)F)cc(-c2ccc(C[C@H](N)C(=O)O)cc2)n1` (stereo not given in full), the pIC50 was 6.40.

System: not listed separately
Assay: Cytotoxicity against rat RBL2H3 cells by MTT assay
Format: cell-based
Parameters: concentration or dose not given beside the values
Details: rbl-2h3
Outline: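 RBL2H3 cells (α-MEM) or PC12 cells (D-MEM), both with 10% FBS, treated at a single dose in 0.1% DMSO; 0.1% DMSO control; 37 °C, 5% CO2. MTT (5 mg/mL) added 4 h before the end, then SDS/DMF lysis buffer (pH 7.2) for 6 h; absorbance read at 570 nm. Cytotoxicity % calculated from background-corrected OD versus control.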

First: C[C@H]1[C@H](C)CC[C@]2(C(=O)NCCN3CCCCC3)CC[C@]3(C)C(=CC[C@@H]4[C@@]5(C)Cc6nc7ccccc7nc6C(C)(C)[C@@H]5CC[C@]43C)[C@H]12
Second: C[C@H]1[C@H](C)CC[C@]2(C(=O)NCCCN3CCOCC3)CC[C@]3(C)C(=CC[C@@H]4[C@@]5(C)Cc6nc7ccccc7nc6C(C)(C)[C@@H]5CC[C@]43C)[C@H]12
The Activity of the first is higher: 52.1% for the first, 31.3% for the second.

First: COC(=O)C(Cc1ccccc1)NC(=O)[C@]12CC[C@@H](C)[C@H](C)[C@H]1C1=CC[C@@H]3[C@@]4(C)C=C(C#N)C(=O)C(C)(C)[C@@H]4CC[C@@]3(C)[C@]1(C)CC2 (stereo not given in full)
Second: COC(=O)C(Cc1ccccc1)NC(=O)[C@]12CC[C@@H](C)[C@H](C)[C@H]1C1=CC[C@@H]3[C@@]4(C)CCC(=O)C(C)(C)[C@@H]4CC[C@@]3(C)[C@]1(C)CC2 (stereo not given in full)
The Activity of the first is higher: 5.4% for the first, 1.1% for the second.

Compared with `COC(=O)C(Cc1ccccc1)NC(=O)[C@]12CC[C@@H](C)[C@H](C)[C@H]1C1=CC[C@@H]3[C@@]4(C)CC[C@H](OC(C)=O)C(C)(C)[C@@H]4CC[C@@]3(C)[C@]1(C)CC2` (stereo not given in full), `COC(=O)C(CC(C)C)NC(=O)[C@]12CC[C@@H](C)[C@H](C)[C@H]1C1=CC[C@@H]3[C@@]4(C)CC[C@H](OC(C)=O)C(C)(C)[C@@H]4CC[C@@]3(C)[C@]1(C)CC2` (stereo not given in full) is lower in Activity: 12.4% for the first, 6.6% for the second.

First: CCOC(=O)CNC(=O)[C@]12CC[C@@H](C)[C@H](C)[C@H]1C1=CC[C@@H]3[C@@]4(C)C=C(C#N)C(=O)C(C)(C)[C@@H]4CC[C@@]3(C)[C@]1(C)CC2
Second: CCOC(=O)CNC(=O)[C@]12CC[C@@H](C)[C@H](C)[C@H]1C1=CC[C@@H]3[C@@]4(C)CCC(=O)C(C)(C)[C@@H]4CC[C@@]3(C)[C@]1(C)CC2
The Activity of the first is higher: 50.1% for the first, 1.7% for the second.

Compared with `C[C@H]1[C@H](C)CC[C@]2(C(=O)NCCC3CCN(Cc4ccccc4)CC3)CC[C@]3(C)C(=CC[C@@H]4[C@@]5(C)Cc6nc7ccccc7nc6C(C)(C)[C@@H]5CC[C@]43C)[C@H]12`, `COC(=O)C(Cc1ccccc1)NC(=O)[C@]12CC[C@@H](C)[C@H](C)[C@H]1C1=CC[C@@H]3[C@@]4(C)Cc5nc6ccccc6nc5C(C)(C)[C@@H]4CC[C@@]3(C)[C@]1(C)CC2` (stereo not given in full) is lower in Activity: 59.5% for the first, 12.4% for the second.

First: COC(=O)C(CC(C)C)NC(=O)[C@]12CC[C@@H](C)[C@H](C)[C@H]1C1=CC[C@@H]3[C@@]4(C)Cc5c([nH]c6ccc(Cl)cc56)C(C)(C)[C@@H]4CC[C@@]3(C)[C@]1(C)CC2 (stereo not given in full)
Second: COC(=O)C(CC(C)C)NC(=O)[C@]12CC[C@@H](C)[C@H](C)[C@H]1C1=CC[C@@H]3[C@@]4(C)Cc5c([nH]c6ccc(Br)cc56)C(C)(C)[C@@H]4CC[C@@]3(C)[C@]1(C)CC2 (stereo not given in full)
The Activity of the first is higher: 15% for the first, 3% for the second.

Going from `COC(=O)C(CC(C)C)NC(=O)[C@]12CC[C@@H](C)[C@H](C)[C@H]1C1=CC[C@@H]3[C@@]4(C)Cc5cncnc5C(C)(C)[C@@H]4CC[C@@]3(C)[C@]1(C)CC2` (stereo not given in full) to `COC(=O)C(CC(C)C)NC(=O)[C@]12CC[C@@H](C)[C@H](C)[C@H]1C1=CC[C@@H]3[C@@]4(C)Cc5cnoc5C(C)(C)[C@@H]4CC[C@@]3(C)[C@]1(C)CC2` (stereo not given in full), the Activity rises from 10.3% to 17.7%.

Going from `C[C@H]1[C@H](C)CC[C@]2(C(=O)O)CC[C@]3(C)C(=CC[C@@H]4[C@@]5(C)Cc6cnn(-c7ccccc7)c6C(C)(C)[C@@H]5CC[C@]43C)[C@H]12` to `COC(=O)C(Cc1ccccc1)NC(=O)[C@]12CC[C@@H](C)[C@H](C)[C@H]1C1=CC[C@@H]3[C@@]4(C)Cc5cnn(-c6ccccc6)c5C(C)(C)[C@@H]4CC[C@@]3(C)[C@]1(C)CC2` (stereo not given in full), the Activity falls from 2.4% to 0.9%.

Compared with `CCOC(=O)CNC(=O)[C@]12CC[C@@H](C)[C@H](C)[C@H]1C1=CC[C@@H]3[C@@]4(C)Cc5nc6cc(Cl)c(Cl)cc6nc5C(C)(C)[C@@H]4CC[C@@]3(C)[C@]1(C)CC2`, `C[C@H]1[C@H](C)CC[C@]2(C(=O)O)CC[C@]3(C)C(=CC[C@@H]4[C@@]5(C)Cc6nc7cc(Cl)c(Cl)cc7nc6C(C)(C)[C@@H]5CC[C@]43C)[C@H]12` is higher in Activity: 2% for the first, 2.2% for the second.

Compared with `CCOC(=O)CNC(=O)[C@]12CC[C@@H](C)[C@H](C)[C@H]1C1=CC[C@@H]3[C@@]4(C)Cc5c([nH]c6ccc(Cl)cc56)C(C)(C)[C@@H]4CC[C@@]3(C)[C@]1(C)CC2`, `CCOC(=O)CNC(=O)[C@]12CC[C@@H](C)[C@H](C)[C@H]1C1=CC[C@@H]3[C@@]4(C)Cc5c([nH]c6ccc(Br)cc56)C(C)(C)[C@@H]4CC[C@@]3(C)[C@]1(C)CC2` is lower in Activity: 14.7% for the first, 1.7% for the second.

Going from `CCOC(=O)CNC(=O)[C@]12CC[C@@H](C)[C@H](C)[C@H]1C1=CC[C@@H]3[C@@]4(C)Cc5cn[nH]c5C(C)(C)[C@@H]4CC[C@@]3(C)[C@]1(C)CC2` to `COC(=O)C(CC(C)C)NC(=O)[C@]12CC[C@@H](C)[C@H](C)[C@H]1C1=CC[C@@H]3[C@@]4(C)Cc5cn[nH]c5C(C)(C)[C@@H]4CC[C@@]3(C)[C@]1(C)CC2` (stereo not given in full), the Activity rises from 0.4% to 0.9%.

Compared with `C[C@H]1[C@H](C)CC[C@]2(C(=O)O)CC[C@]3(C)C(=CC[C@@H]4[C@@]5(C)Cc6c([nH]c7ccc(Cl)cc67)C(C)(C)[C@@H]5CC[C@]43C)[C@H]12`, `C[C@H]1[C@H](C)CC[C@]2(C(=O)O)CC[C@]3(C)C(=CC[C@@H]4[C@@]5(C)Cc6c([nH]c7ccc(Br)cc67)C(C)(C)[C@@H]5CC[C@]43C)[C@H]12` is higher in Activity: 2.9% for the first, 3.7% for the second.

First: COC(=O)C(Cc1ccccc1)NC(=O)[C@]12CC[C@@H](C)[C@H](C)[C@H]1C1=CC[C@@H]3[C@@]4(C)Cc5cnn(-c6ccc(F)cc6)c5C(C)(C)[C@@H]4CC[C@@]3(C)[C@]1(C)CC2 (stereo not given in full)
Second: COC(=O)C(CC(C)C)NC(=O)[C@]12CC[C@@H](C)[C@H](C)[C@H]1C1=CC[C@@H]3[C@@]4(C)Cc5cnn(-c6ccc(F)cc6)c5C(C)(C)[C@@H]4CC[C@@]3(C)[C@]1(C)CC2 (stereo not given in full)
The Activity of the first is higher: 2% for the first, 1% for the second.

Going from `COC(=O)C(CC(C)C)NC(=O)[C@]12CC[C@@H](C)[C@H](C)[C@H]1C1=CC[C@@H]3[C@@]4(C)Cc5nc6ccccc6nc5C(C)(C)[C@@H]4CC[C@@]3(C)[C@]1(C)CC2` (stereo not given in full) to `COC(=O)C(CC(C)C)NC(=O)[C@]12CC[C@@H](C)[C@H](C)[C@H]1C1=CC[C@@H]3[C@@]4(C)Cc5nc6cc(Cl)c(Cl)cc6nc5C(C)(C)[C@@H]4CC[C@@]3(C)[C@]1(C)CC2` (stereo not given in full), the Activity rises from 0.5% to 0.7%.

Going from `CSCC[C@@H](NC(=O)[C@]12CC[C@@H](C)[C@H](C)[C@H]1C1=CC[C@@H]3[C@@]4(C)Cc5nc6ccccc6nc5C(C)(C)[C@@H]4CC[C@@]3(C)[C@]1(C)CC2)C(=O)O` to `C[C@H]1[C@H](C)CC[C@]2(C(=O)O)CC[C@]3(C)C(=CC[C@@H]4[C@@]5(C)Cc6nc7ccccc7nc6C(C)(C)[C@@H]5CC[C@]43C)[C@H]12`, the Activity falls from 6.2% to 3.5%.

First: CCOC(=O)CNC(=O)[C@]12CC[C@@H](C)[C@H](C)[C@H]1C1=CC[C@@H]3[C@@]4(C)Cc5cnn(-c6ccc(F)cc6)c5C(C)(C)[C@@H]4CC[C@@]3(C)[C@]1(C)CC2
Second: CCOC(=O)CNC(=O)[C@]12CC[C@@H](C)[C@H](C)[C@H]1C1=CC[C@@H]3[C@@]4(C)CC[C@H](OC(C)=O)C(C)(C)[C@@H]4CC[C@@]3(C)[C@]1(C)CC2
The Activity of the first is higher: 15.8% for the first, 1.6% for the second.

Compared with `COC(=O)C(CC(C)C)NC(=O)[C@]12CC[C@@H](C)[C@H](C)[C@H]1C1=CC[C@@H]3[C@@]4(C)C=C(C#N)C(=O)C(C)(C)[C@@H]4CC[C@@]3(C)[C@]1(C)CC2` (stereo not given in full), `COC(=O)C(Cc1ccccc1)NC(=O)[C@]12CC[C@@H](C)[C@H](C)[C@H]1C1=CC[C@@H]3[C@@]4(C)Cc5cnoc5C(C)(C)[C@@H]4CC[C@@]3(C)[C@]1(C)CC2` (stereo not given in full) is lower in Activity: 58.1% for the first, 0.8% for the second.

From ChEMBL document CHEMBL3286111, “Tryptophan hydroxylase 1 (Tph-1)-targeted bone anabolic agents for osteoporosis” (J Med Chem, 2014)
